These results are taken from publication PMC6139073 (Cancer research, 2018).

A short description of data set [1]: Plasma pharmacokinetics in patients. It counts as in vivo, human.
The next data set has as its system p-ERK. The data set is described as follows: p-ERK immunohistochemistry. It counts as in vivo, human. The settings on record: run-in and concurrent arms combined; H-score over 50 positive. A digest of the protocol: (§1)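 Tumour biopsies from the expansion cohort (20 patients with metastatic irinotecan- and oxaliplatin-refractory CRC on MEK inhibitor plus Wnt-modulator combination); two core biopsies per patient, taken pre- and post-treatment. IHC with hematoxylin counterstain; brown membrane/cytoplasmic staining was scored positive. H-score (0–300) was derived from the proportion and intensity of stained tumour cells in the predominant compartment. Values over 50 were positive, and results were summarised descriptively.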

Another data set relates to FZD1/2. Briefly: FZD1/2 immunohistochemistry. Conditions: run-in and concurrent arms combined; H-score over 50 positive. Format: in vivo, human. A digest of the protocol: as §1
For data set [2] the following is noted: single agent; cited from earlier work.
The conditions of data set [3]: in vivo; cited from earlier work.
The conditions of data set [4]: in vivo; cited from earlier work. The source holds these as a separate data set.
For data set [5], the system named is advanced BRAF V600E or V600K mutated melanoma. Conditions: single agent, cited from earlier work.

Take `Cn1cnc2c(F)c(Nc3ccc(Br)cc3Cl)c(C(=O)NOCCO)cc21` [selumetinib]: the “difference in pharmacokinetics of selumetinib given alone versus with CsA” value in data set [1] (day -7 vs C1D1) is “no substantial difference”. In data set [1] (human, plasma, oral), this compound returned a Cmax of 1250 ng/mL. For the same compound, in data set [1] (human, plasma, oral, 75 mg), the highest level (Cmax) was 1550 ng/mL and the half-life was 6.4 h. Moreover, in the data set on p-ERK, the “patients positive for p-ERK post-treatment” value was 14 out of 15. Further, the “patients positive for FZD1/2 post-treatment” value in the data set on FZD1/2 is recorded as 11 out of 15. In addition, the “Recommended Phase II Dose (RP2D)” value in data set [2] is 100 mg BID. For the same compound, in data set [3], the “Visual changes, patients” value is 12%; the dose limiting toxicity result is “grade 3 acneiform rash and pleural effusion”. Also, the “mean half-life (t½)” value in data set [4] is given as 5 to 8 h.
Regarding `CC(=O)Nc1cccc(-n2c(=O)n(C3CC3)c(=O)c3c(Nc4ccc(I)cc4F)n(C)c(=O)c(C)c32)c1` [trametinib], the median progression-free survival in data set [5] (vs 1.5 in comparator, p < 0.001) is listed as 4.8 mos. Further, the 6-month survival rate in data set [5] (vs 67% in comparator) was 81%.

As usually defined, the Cmax is the maximum level reached in the sampled fluid or tissue. One may read the half-life as how long it takes for the measured level to halve.
